According to ChEMBL document CHEMBL1130202, “Biologically active heteroarotinoids exhibiting anticancer activity and decreased toxicity” (J Med Chem, 1997):
Calls of active or inactive are those of the source. The calls are words filed in the database; no cut-off is given here.

Tests used:
Mus musculus [1] = species: Mus musculus; assay: Fracture incidence in mouse at high dose; 3/8
Mus musculus [2] = species: Mus musculus; assay: Mortality rate in mice in high dose; type: functional
Outline: (§1)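 Male B6D2F1 mice given compound daily by gavage in corn oil at the stated dose levels, with corn oil vehicle controls. Deaths counted as animals found dead or sacrificed moribund, with day(s) of death recorded. Heteroarotinoid groups ran to day 65 and low-dose reference groups to day 25.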

Mus musculus [3] = species: Mus musculus; assay: Effect of compound on serum triglycerides levels in mice at mid dose 2 on day 8; type: functional
Outline: (§2)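 Male B6D2F1 mice were gavaged daily with compound in corn oil at low, mid 1, mid 2 or high dose. Serum triglycerides and circulating white blood cells were measured on the stated day (8, 29, 36, 65). Values are group mean ± SD expressed as % relative to corn-oil vehicle, with significance at p ≤ 0.05.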

Mus musculus [4] = species: Mus musculus; assay: Avoiding pressure on limbs in mice at mid dose 1 with Hypervitaminosis 0/16; type: functional, organism-based; details: Limb
Mus musculus [5] = species: Mus musculus; assay: Skin scaling in mice at high dose with Hypervitaminosis; 2/16; type: functional, organism-based
Mus musculus [6] = assay: Skin scaling at 0.4 mg/kg/day in mice with hypervitaminosis; 15/16; type: functional, organism-based
Mus musculus [7] = assay: Effect of compound on adrenal to body weight ratios in mice at 0.2 mg/kg/day dose; all the animals died by day 65; type: functional, organism-based
Mus musculus [8] = assay: Enlarged lymph in gross pathological observations with hypervitaminosis A in mice at 0.2 mg/kg/day dose with gross observations/total number of animals in group; 16/16; type: functional, organism-based
Mus musculus [9] = assay: Avoiding pressure on limbs at 0.1 mg/kg/day dose in mice hypervitaminosis; 0/16; type: functional, organism-based; details: Limb
Mus musculus [10] = assay: Effect of compound on right testicle to body weight ratios in mice at 0.05 mg/kg/day dose; all the animals died by day 65; type: functional, organism-based
Mus musculus [11] = assay: Average number of fractures per mouse at 0.8 mg/kg/day
Mus musculus [12] = assay: Fracture incidents in mouse at 0.01 mg/kg/day; 1/7
Mus musculus [13] = assay: Fracture incidents in mouse at 0.2 mg/kg/day; 3/8
Mus musculus [14] = assay: Avoiding pressure on limbs at 0.8 mg/kg/day dose in mice hypervitaminosis; 0/16; type: functional, organism-based; details: Limb
Mus musculus [15] = assay: Fracture incidents in mouse at 0.4 mg/kg/day; 3/12
[16] = Mortality rate in mice at 0.01 mg/kg/day; type: ADME, organism-based; details: mouse, in vivo
Outline: as §1

Mus musculus [17] = assay: Avoiding pressure on limbs at 0.01 mg/kg/day dose in mice hypervitaminosis; 0/16; type: functional, organism-based; details: Limb
Mus musculus [18] = assay: Effects of retinoids on thymus to body weight ratios in mice at 0.01 mg/kg/day dose
[19] = Mortality rate in mice at 0.8 mg/kg/day; range (7-8); type: ADME, organism-based; details: mouse, in vivo
Outline: as §1

Mus musculus [20] = assay: Average number of fractures per mouse at 0.2 mg/kg/day; 1/3
Mus musculus [21] = assay: Effect of compound on adrenal to body weight ratios in mice at 0.01 mg/kg/day dose; measured on day 25
Mus musculus [22] = assay: Calculated 30-day maximally tolerated dose based on 10% weight loss in mice at 0.05 mg/kg/day; type: functional
Mus musculus [23] = assay: Skin scaling at 0.2 mg/kg/day in mice with hypervitaminosis; 14/16; type: functional, organism-based
Mus musculus [24] = assay: Skin scaling at 0.1 mg/kg/day in mice with hypervitaminosis; 14/16; type: functional, organism-based
Mus musculus [25] = assay: Effect of compound on Spleen to body weight ratios in mice at 0.05 mg/kg/day dose; measured on day 25
Mus musculus [26] = assay: Total dose of 10% weight loss in mice at 0.01 mg/kg/day; type: functional
Mus musculus [27] = assay: Approximate day to determine 10% weight loss in mice at 0.05 mg/kg/day; type: functional
Outline: (§3)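 Male B6D2F1 mice dosed daily by gavage in corn oil; body weights followed to termination (day 65, or day 25 for TTNPB 0.01/0.05 mg/kg/day groups) and compared with the matching vehicle group. Value is approximate day of onset of 10% body weight reduction versus vehicle.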

Mus musculus [28] = assay: Effect of compound on thymus to body weight ratios in mice at 0.8 mg/kg/day dose; all the animals died by day 65; type: functional, organism-based
Outline: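 Male B6D2F1 mice were dosed daily by gavage in corn oil, with TTNPB given at 0.1–0.8 or 0.01/0.05 mg/kg/day. Thymus-to-body weight ratio (×1000) was taken at necropsy on day 65 against vehicle 1, or on day 25 for the 0.01/0.05 groups against vehicle 2. Mean ± SD of 4–8 animals, reported as % difference from vehicle.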

Mus musculus [29] = assay: Effect of compound on right testicle to body weight ratios in mice at 0.4 mg/kg/day dose on day 65; type: functional, organism-based
Mus musculus [30] = assay: Approximate day to determine 10% weight loss in mice at 0.01 mg/kg/day; type: functional
Outline: as §3

Mus musculus [31] = species: Mus musculus; assay: Avoiding pressure on limbs in mice at mid dose 1 with Hypervitaminosis; 0/16; type: functional, organism-based; details: Limb
Mus musculus [32] = species: Mus musculus; assay: Fracture incidence in mouse at high dose; 2/8
Mus musculus [33] = species: Mus musculus; assay: Enlarged spleen in Gross pathological observations in mice with hypervitaminosis A at mid dose 1 with gross observations/total number of mice in group; 0/16; type: functional, organism-based
Mus musculus [34] = species: Mus musculus; assay: Alopecia in mice observed at high dose with Hypervitaminosis; 1/16; type: functional, organism-based
Mus musculus [35] = species: Mus musculus; assay: Effect of compound on serum Alkaline phosphatase levels in mice at mid dose 2 on day 29; type: functional
Outline: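 Male B6D2F1 mice dosed daily by oral gavage in corn oil at low, mid 1, mid 2 or high dose. Blood sampled on set days (8, 29, 36, 65) for clinical chemistry, serum alkaline phosphatase and triglycerides. Group mean ± SD reported as % relative to vehicle 1; significance p < 0.05 versus corn oil vehicle.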

Mus musculus [36] = species: Mus musculus; assay: Fracture incidence in mouse at mid dose 2; 6/7
Mus musculus [37] = species: Mus musculus; assay: Effect of compound on adrenal to body weight ratios in mice at high dose on day 65; all the animals died by day 65; type: functional, organism-based
Outline: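 Male B6D2F1 mice dosed daily by gavage with compound in corn oil; vehicle 1 (corn oil) controls run to termination on day 65. Low, mid 1, mid 2 and high dose groups, with dosage increases partway through the study. Organ-to-body weight ratios (×1000) taken at necropsy on day 65, reported as mean ± SD for 4 to 8 animals and as % difference from vehicle.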

Mus musculus [38] = species: Mus musculus; assay: Enlarged lymph in gross pathological observations in mice with hypervitaminosis A at mid dose 1 with gross observations/total number of mice in group; 6/16; type: functional, organism-based
Mus musculus [39] = species: Mus musculus; assay: Fracture incidence in mouse at mid dose 1; 5/8
Mus musculus [40] = species: Mus musculus; assay: Effect of compound on white blood cells levels in mice at low dose on day 65; type: functional
Outline: as §2

Mus musculus [41] = species: Mus musculus; assay: Enlarged lymph in gross pathological observations in mice with hypervitaminosis A at mid dose 2 with gross observations/total number of mice in group; 8/16; type: functional, organism-based

CC(/C=C/C=C(\C)c1ccc2c(c1)C(C)(C)CCO2)=C\C(=O)O
Activity (Mus musculus [1]): Weak activity | Mortality (Mus musculus [2]): 0 day of death | Activity (Mus musculus [3]): 112.3 | Activity (Mus musculus [4]): inactive | Activity (Mus musculus [5]): inactive

C/C(=C\c1ccc(C(=O)O)cc1)c1ccc2c(c1)C(C)(C)CCC2(C)C
Activity (Mus musculus [6]): Active | Activity (Mus musculus [7]): Toxic | Activity (Mus musculus [8]): Active | Activity (Mus musculus [9]): inactive | Activity (Mus musculus [10]): Toxic | Activity (Mus musculus [11]): 0 | Activity (Mus musculus [12]): inactive | Activity (Mus musculus [13]): Weak activity | Activity (Mus musculus [14]): inactive | Activity (Mus musculus [15]): Weak activity | Mortality [16]: 0 day of death | Activity (Mus musculus [17]): inactive | Activity (Mus musculus [18]): Toxic | Mortality [19]: 16 day of death | Activity (Mus musculus [20]): Weak activity | Activity (Mus musculus [21]): Toxic | Max tolerated dose (Mus musculus [22]): 1 µg/kg | Activity (Mus musculus [23]): Active | Activity (Mus musculus [24]): Active | Activity (Mus musculus [25]): Toxic | Dose (Mus musculus [26]): >250 µg/kg | Activity (Mus musculus [27]): 8 | Activity (Mus musculus [28]): Toxic | Activity (Mus musculus [29]): Toxic | Activity (Mus musculus [30]): >25

CC(/C=C/C=C(\C)c1ccc2c(c1)C(C)(C)CCS2)=C\C(=O)O
Activity (Mus musculus [31]): inactive | Activity (Mus musculus [32]): Weak activity | Activity (Mus musculus [33]): inactive | Activity (Mus musculus [34]): inactive

C/C(=C\c1ccc(C(=O)O)cc1)c1ccc2c(c1)C(C)(C)CCO2
Activity (Mus musculus [35]): 106.3 | Activity (Mus musculus [36]): Active | Activity (Mus musculus [37]): Toxic | Activity (Mus musculus [38]): Weak activity | Activity (Mus musculus [39]): Weak activity | Activity (Mus musculus [40]): 4.27 | Activity (Mus musculus [41]): Weak activity
